Measurements reported in ChEMBL document CHEMBL1153277 (Bioorg Med Chem Lett, 2009).

Experiments:
[1] = target: Neuronal acetylcholine receptor subunit alpha-7 (Homo sapiens, UniProt P36544); experiment: Agonist activity at human recombinant alpha7 nAChR expressed in rat GH3 cells by calcium influx assay; assay type: functional, cell-based
Method in brief: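 GH3 cells recombinantly expressing human α7 nAChR; agonist activity. Each compound run in duplicate. EC50 taken from individual 8-point concentration-response curves and expressed as pEC50, with Emax given in %.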

[2] = organism: Homo sapiens; experiment: Selectivity for human alpha3beta4 nAChR over human alpha7 nAChR
[3] = test system: Brain; experiment: Drug level in DBA/2 mouse brain at 30 umol/kg, po after 1 hr; assay type: ADME, organism-based; conditions: in vivo
Method in brief: (§1)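 Mice (n = 6) dosed 30 µmol/kg po. Brain and plasma levels measured at 1 h and 4 h after dosing, reported as pmol/g.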

[4] = target: Neuronal acetylcholine receptor; alpha4/beta2 (Homo sapiens, UniProt P17787+P43681); experiment: Antagonist activity at human alpha4beta2 nAChR expressed in HEK293 cells by calcium influx assay; assay type: functional, cell-based
[5] = test system: Mus musculus; experiment: Plasma concentration in DBA/2 mouse at 30 umol/kg, po after 1 hr; assay type: ADME, organism-based; conditions: in vivo; method in brief: as §1
[6] = organism: Homo sapiens; experiment: Selectivity for human 5HT3 receptor over human alpha7 nAChR
[7] = Octanol-water partition coefficient, log P of the compound; assay type: physicochemical
[8] = Metabolic stability in mouse liver microsomes assessed as hepatic extraction ratio; assay type: ADME, Microsome; conditions: read-out: Activity
Method in brief: (§2)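 Compound incubated with mouse or human liver microsomes. In vitro hepatic extraction ratio reported as % compound depleted at the end of the experiment; half-life also given.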

[9] = target: Acetylcholine receptor; alpha1/beta1/delta/gamma (Homo sapiens, UniProt P02708+P07510+P11230+Q07001); experiment: Antagonist activity at human alpha-1-beta-1-gamma-delta nAChR expressed in human TE671 cells by calcium influx assay; assay type: functional, cell-based, TE-671
[10] = target: T1, 5-hydroxytryptamine receptor 3A (Homo sapiens, UniProt P46098); experiment: Antagonist activity at human 5HT3 receptor by calcium influx assay; assay type: functional
T1 sequence (P46098 whole entry): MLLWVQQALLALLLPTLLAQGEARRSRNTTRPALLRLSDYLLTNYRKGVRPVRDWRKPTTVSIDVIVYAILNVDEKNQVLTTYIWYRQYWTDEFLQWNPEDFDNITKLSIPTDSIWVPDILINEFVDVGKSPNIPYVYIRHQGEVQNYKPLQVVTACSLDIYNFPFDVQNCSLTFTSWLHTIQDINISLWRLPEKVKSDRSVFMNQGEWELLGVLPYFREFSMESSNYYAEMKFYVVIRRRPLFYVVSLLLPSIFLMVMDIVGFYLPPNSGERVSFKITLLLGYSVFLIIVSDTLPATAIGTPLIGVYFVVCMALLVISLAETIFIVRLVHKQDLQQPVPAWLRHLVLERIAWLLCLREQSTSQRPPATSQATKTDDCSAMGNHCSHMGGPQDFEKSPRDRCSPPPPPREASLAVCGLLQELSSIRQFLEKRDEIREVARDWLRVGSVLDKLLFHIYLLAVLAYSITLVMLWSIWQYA

[11] = Metabolic stability in human liver microsomes assessed as hepatic extraction ratio; assay type: ADME, Microsome; conditions: read-out: Activity; method in brief: as §2
[12] = organism: Homo sapiens; experiment: Selectivity for human alpha-1-beta-1-gamma-delta nAChR over human alpha7 nAChR
[13] = test system: Brain; experiment: Drug level in DBA/2 mouse brain at 30 umol/kg, po after 4 hrs; assay type: ADME, organism-based; conditions: in vivo; method in brief: as §1
[14] = target: Neuronal acetylcholine receptor; alpha3/beta4 (Homo sapiens, UniProt P30926+P32297); experiment: Antagonist activity at human alpha3beta4 nAChR expressed in HEK293 cells by calcium influx assay; assay type: functional, cell-based
[15] = organism: Homo sapiens; experiment: Selectivity for human alpha4beta2 nAChR over human alpha7 nAChR
[16] = test system: Mus musculus; experiment: Plasma concentration in DBA/2 mouse at 30 umol/kg, po after 4 hrs; assay type: ADME, organism-based; conditions: in vivo; method in brief: as §1

Sequence of Neuronal acetylcholine receptor; alpha3/beta4 (P30926 whole entry): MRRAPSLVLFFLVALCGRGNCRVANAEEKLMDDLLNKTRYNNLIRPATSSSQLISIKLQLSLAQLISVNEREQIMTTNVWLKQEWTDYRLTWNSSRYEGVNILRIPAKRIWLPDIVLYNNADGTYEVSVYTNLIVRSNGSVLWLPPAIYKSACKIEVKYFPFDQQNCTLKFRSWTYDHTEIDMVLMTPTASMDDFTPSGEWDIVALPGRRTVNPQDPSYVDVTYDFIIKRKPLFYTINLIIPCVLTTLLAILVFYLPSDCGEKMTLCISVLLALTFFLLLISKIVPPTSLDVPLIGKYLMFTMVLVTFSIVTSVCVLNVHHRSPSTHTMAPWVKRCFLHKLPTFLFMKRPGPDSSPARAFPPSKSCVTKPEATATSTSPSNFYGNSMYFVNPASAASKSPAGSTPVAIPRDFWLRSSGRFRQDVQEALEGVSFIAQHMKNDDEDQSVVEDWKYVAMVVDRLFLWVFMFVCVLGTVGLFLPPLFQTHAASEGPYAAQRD
Sequence of Neuronal acetylcholine receptor; alpha3/beta4 (P32297 whole entry): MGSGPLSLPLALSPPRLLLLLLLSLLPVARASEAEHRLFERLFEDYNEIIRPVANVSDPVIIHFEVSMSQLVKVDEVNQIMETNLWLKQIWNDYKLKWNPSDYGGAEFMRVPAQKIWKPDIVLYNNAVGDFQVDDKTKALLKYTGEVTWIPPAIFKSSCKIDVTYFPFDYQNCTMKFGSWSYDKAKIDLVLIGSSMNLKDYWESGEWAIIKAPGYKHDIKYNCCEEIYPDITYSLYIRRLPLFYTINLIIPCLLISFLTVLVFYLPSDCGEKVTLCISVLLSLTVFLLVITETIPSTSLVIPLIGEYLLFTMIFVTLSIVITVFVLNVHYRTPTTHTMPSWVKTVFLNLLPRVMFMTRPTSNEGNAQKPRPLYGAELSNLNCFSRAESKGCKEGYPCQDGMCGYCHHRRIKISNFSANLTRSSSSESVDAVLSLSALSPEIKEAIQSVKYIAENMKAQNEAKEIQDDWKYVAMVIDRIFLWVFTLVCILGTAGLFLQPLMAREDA
Sequence of Acetylcholine receptor; alpha1/beta1/delta/gamma (P02708 whole entry): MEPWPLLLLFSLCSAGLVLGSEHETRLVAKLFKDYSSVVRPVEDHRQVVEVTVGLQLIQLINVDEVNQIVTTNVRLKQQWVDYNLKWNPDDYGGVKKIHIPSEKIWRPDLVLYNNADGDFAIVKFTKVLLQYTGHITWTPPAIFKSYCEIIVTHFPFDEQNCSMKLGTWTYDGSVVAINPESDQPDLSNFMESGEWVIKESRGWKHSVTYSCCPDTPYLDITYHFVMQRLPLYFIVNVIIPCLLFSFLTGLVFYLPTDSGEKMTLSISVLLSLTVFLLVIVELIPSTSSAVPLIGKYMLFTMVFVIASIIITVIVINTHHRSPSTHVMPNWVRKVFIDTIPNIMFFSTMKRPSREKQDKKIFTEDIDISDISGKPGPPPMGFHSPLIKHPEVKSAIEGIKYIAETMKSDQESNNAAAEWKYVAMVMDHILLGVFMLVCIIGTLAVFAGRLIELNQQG
Sequence of Acetylcholine receptor; alpha1/beta1/delta/gamma (P07510 whole entry): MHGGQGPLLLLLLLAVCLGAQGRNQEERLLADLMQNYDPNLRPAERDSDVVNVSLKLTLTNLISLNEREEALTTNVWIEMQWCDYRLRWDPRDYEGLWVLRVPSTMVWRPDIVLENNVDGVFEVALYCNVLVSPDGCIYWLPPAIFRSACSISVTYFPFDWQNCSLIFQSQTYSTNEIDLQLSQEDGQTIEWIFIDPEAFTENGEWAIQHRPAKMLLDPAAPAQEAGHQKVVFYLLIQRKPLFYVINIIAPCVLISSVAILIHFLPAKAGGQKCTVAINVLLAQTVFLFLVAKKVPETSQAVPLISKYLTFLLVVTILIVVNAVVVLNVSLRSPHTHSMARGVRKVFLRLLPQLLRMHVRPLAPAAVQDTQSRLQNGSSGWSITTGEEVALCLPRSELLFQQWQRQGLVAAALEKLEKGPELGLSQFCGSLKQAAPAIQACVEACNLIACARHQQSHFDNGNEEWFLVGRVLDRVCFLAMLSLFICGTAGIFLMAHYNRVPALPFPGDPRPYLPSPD
Sequence of Acetylcholine receptor; alpha1/beta1/delta/gamma (P11230 whole entry): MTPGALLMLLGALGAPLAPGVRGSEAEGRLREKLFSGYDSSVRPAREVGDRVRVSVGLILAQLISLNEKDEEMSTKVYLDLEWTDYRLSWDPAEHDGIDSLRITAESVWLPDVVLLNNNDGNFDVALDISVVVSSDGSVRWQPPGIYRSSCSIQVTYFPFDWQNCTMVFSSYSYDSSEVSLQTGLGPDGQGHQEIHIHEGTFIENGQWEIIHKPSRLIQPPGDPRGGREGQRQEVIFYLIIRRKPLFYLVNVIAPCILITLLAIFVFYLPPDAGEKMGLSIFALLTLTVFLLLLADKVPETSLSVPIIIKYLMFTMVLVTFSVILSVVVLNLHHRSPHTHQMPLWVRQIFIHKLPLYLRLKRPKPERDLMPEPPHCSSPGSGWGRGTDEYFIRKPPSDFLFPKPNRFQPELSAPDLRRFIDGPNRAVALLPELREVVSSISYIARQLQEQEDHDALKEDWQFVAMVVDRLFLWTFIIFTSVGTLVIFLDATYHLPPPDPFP
Sequence of Acetylcholine receptor; alpha1/beta1/delta/gamma (Q07001 whole entry): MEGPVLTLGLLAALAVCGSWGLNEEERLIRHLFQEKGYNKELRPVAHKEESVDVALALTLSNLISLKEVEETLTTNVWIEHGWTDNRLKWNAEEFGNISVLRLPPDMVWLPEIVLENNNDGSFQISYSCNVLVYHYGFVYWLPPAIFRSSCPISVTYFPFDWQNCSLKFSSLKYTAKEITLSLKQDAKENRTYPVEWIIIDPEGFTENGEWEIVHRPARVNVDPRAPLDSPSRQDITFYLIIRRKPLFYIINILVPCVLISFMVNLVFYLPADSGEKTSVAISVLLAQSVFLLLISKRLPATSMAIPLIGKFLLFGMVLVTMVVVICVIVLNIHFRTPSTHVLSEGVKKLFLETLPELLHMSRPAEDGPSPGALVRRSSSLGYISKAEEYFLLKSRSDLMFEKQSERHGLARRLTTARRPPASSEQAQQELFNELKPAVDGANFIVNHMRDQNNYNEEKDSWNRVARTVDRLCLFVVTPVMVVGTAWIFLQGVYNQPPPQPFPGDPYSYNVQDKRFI
Sequence of Neuronal acetylcholine receptor subunit alpha-7 (P36544 whole entry): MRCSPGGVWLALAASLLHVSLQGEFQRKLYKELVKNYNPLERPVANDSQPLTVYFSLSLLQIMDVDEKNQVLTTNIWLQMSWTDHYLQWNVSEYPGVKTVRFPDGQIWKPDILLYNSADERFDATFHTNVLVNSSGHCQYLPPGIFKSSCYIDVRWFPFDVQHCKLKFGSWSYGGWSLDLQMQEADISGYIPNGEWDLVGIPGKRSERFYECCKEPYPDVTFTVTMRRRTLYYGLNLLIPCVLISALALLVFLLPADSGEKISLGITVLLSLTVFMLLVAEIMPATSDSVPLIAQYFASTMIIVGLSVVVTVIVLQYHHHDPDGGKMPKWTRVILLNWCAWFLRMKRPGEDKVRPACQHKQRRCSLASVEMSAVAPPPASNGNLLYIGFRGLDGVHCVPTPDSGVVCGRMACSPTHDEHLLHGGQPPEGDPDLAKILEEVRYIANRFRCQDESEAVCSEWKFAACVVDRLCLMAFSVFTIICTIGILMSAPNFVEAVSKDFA
Sequence of Neuronal acetylcholine receptor; alpha4/beta2 (P17787 whole entry): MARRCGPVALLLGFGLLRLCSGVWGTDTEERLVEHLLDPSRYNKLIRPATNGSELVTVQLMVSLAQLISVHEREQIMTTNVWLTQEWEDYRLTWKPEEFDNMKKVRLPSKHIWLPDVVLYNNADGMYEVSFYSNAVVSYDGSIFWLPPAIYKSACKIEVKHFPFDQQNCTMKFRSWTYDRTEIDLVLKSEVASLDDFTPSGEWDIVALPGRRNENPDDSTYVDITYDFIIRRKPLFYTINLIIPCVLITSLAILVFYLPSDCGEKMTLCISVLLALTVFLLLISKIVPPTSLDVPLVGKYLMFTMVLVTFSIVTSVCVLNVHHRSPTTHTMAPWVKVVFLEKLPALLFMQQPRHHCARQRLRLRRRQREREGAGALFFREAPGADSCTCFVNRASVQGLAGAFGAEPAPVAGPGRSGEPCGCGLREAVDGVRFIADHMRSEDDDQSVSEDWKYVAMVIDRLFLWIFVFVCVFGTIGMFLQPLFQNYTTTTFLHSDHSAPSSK
Sequence of Neuronal acetylcholine receptor; alpha4/beta2 (P43681 whole entry): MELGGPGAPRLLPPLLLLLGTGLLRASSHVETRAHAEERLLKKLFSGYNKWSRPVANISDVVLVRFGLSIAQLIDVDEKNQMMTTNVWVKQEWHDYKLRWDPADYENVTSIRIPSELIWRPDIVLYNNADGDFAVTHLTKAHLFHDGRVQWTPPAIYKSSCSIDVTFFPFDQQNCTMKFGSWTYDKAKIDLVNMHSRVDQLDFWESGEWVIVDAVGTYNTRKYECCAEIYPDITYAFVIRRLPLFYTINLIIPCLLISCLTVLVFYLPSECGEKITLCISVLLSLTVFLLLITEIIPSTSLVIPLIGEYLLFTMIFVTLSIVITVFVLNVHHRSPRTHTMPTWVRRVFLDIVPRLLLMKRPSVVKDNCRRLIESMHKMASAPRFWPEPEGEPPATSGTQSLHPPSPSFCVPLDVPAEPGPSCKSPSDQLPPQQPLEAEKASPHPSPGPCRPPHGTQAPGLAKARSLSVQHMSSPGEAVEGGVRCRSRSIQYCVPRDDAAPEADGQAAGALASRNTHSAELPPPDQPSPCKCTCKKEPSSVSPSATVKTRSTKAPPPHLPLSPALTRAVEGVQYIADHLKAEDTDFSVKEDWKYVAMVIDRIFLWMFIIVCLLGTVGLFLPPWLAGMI

SMILES	EC50 [1]	Emax [1]	other results
CN1C(=O)[C@@H](CN2CCCCC2)C[C@H]1C#Cc1ccccc1Cl	25.1 nM	89%	Ratio [2]: 52
Cc1cc([C@@H]2C[C@H](CN3CCCCC3)C(=O)N2C)sc1-c1ccccc1Cl (relative stereo)	631 nM	81%	
Clc1ccc([C@@H]2C[C@H]3CC[C@@H]2N3)cn1 [(+)-EPIBATIDINE]	39.8 nM	100%	
CN1C(=O)[C@@H](CN2CCCCC2)C[C@H]1c1ccccc1Cl	794 nM	89%	
COc1cccc([C@@H]2C[C@H](CN3CCCC3)C(=O)N2C)c1 (relative stereo)	7940 nM	80%	
CN1C(=O)[C@@H](CN2CCCCC2)C[C@H]1c1ccc(C2CCCCC2)cc1 (relative stereo)	316 nM	60%	
CN1C(=O)[C@@H](CN2CCCCC2)C[C@H]1C#Cc1ccc2occc2c1 (relative stereo)	7.94 nM	90%	Drug uptake [3]: 6533 pmol/g; IC50 [4]: 5.01 µM; Cp [5]: 1001 pmol/g; Ratio [6]: 17000; logP [7]: 3.9; hepatic extraction ratio [8]: 0.67; IC50 [9]: 100 µM; IC50 [10]: 100 µM; hepatic extraction ratio [11]: 0.68; Ratio [12]: 17000; Ratio [2]: 123; Drug uptake [13]: 3676 pmol/g; IC50 [14]: 794 nM; Ratio [15]: 660; Cp [16]: 544 pmol/g
CN1C(=O)[C@@H](CN2CCCCC2)C[C@H]1c1ccc(Cl)cc1 (relative stereo)	1000 nM	110%	
CN1C(=O)[C@@H](CN2CCCCCC2)C[C@H]1c1ccccc1Cl (relative stereo)	2000 nM	82%	
CN1CCC[C@H]1c1cccnc1		100%	
CN1C(=O)[C@@H](CN2CCCCC2)C[C@H]1C#Cc1ccc2c(c1)CCO2 (relative stereo)	7.94 nM	80%	IC50 [4]: 10 µM; Ratio [6]: 5390; IC50 [9]: 6.31 µM; IC50 [10]: 50.1 µM; Ratio [12]: 773; Ratio [2]: 154; IC50 [14]: 1000 nM; Ratio [15]: 1260
CN1C(=O)[C@@H](CN2CCCCC2)C[C@H]1c1nc(-c2ccccc2Cl)c[nH]1 (relative stereo)	1260 nM	61%	
COc1ccccc1[C@@H]1C[C@H](CN2CCCCC2)C(=O)N1C (relative stereo)	1260 nM	107%	
CN1C(=O)[C@@H](CN2CCCCC2)C[C@H]1c1ccc(Br)cc1 (relative stereo)	631 nM	89%	
CN1C(=O)[C@@H](CN2CCCCC2)C[C@H]1c1ccc(-c2ccccc2)cc1	1260 nM	61%	
CN1C(=O)[C@@H](CN2CCCCC2)C[C@H]1C#Cc1ccc2c(ccn2C)c1 (relative stereo)	7.94 nM	100%	IC50 [4]: 2 µM; Ratio [6]: 3220; IC50 [9]: 3.98 µM; IC50 [10]: 25.1 µM; Ratio [12]: 431; Ratio [2]: 111; IC50 [14]: 1000 nM; Ratio [15]: 232
CN1C(=O)[C@@H](CN2CCCCC2)C[C@H]1c1nc(-c2ccccc2Cl)cn1C (relative stereo)	631 nM	47%	
O=C1NC[C@@]2(CN3CCC2CC3)O1	398 nM	104%	
Cc1ccc([C@@H]2C[C@H](CN3CCCCC3)C(=O)N2C)cc1 (relative stereo)	631 nM	114%	
CN1C(=O)[C@@H](CN2CCCCC2)C[C@H]1c1ccc(C2CCCC2)cc1 (relative stereo)	316 nM	28%	
CN1C(=O)[C@@H](CN2CCCCC2)C[C@H]1c1ccc(-c2ccccc2Cl)s1 (relative stereo)	31.6 nM	79%	Ratio [2]: 26
COc1ccc([C@@H]2C[C@H](CN3CCCCC3)C(=O)N2C)cc1 (relative stereo)	1260 nM	124%	
CN1C(=O)[C@@H](CN2CCCCC2)C[C@H]1c1cccc(Cl)c1 (relative stereo)	1000 nM	102%	
COc1ccc(/C=C2\CCCN=C2c2cccnc2)c(OC)c1 [GTS-21]	2000 nM	71%	
CN1C(=O)[C@@H](CN2CCCCC2)C[C@H]1c1cnc(-c2ccccc2Cl)s1 (relative stereo)	25.1 nM	89%	Ratio [2]: 14
CN1C(=O)[C@@H](CN2CCCCC2)C[C@H]1c1ccc(-c2ccccc2Cl)cc1 (relative stereo)	126 nM	62%	Ratio [2]: 3
Cc1ccccc1C#C[C@@H]1C[C@H](CN2CCCCC2)C(=O)N1C (relative stereo)	15.8 nM	83%	Ratio [2]: 104
CN1C(=O)[C@@H](CN2CCCCC2)C[C@H]1c1ccc(-c2ccccc2F)cc1 (relative stereo)	316 nM	47%	
COc1cccc([C@@H]2C[C@H](CN3CCCCC3)C(=O)N2C)c1 (relative stereo)	1260 nM	128%	
